ChEMBL document CHEMBL5705890, “Antitumor activity of an allosteric inhibitor of centromere-associated protein-E” (Proc Natl Acad Sci U S A, 2010)

Key:
Format in all cases: functional
[1] = tested on: C3A; assay: Anticancer activity against human C3A cells assessed as cell doubling measured for 72 hrs by DAPI staining based analysis
[2] = tested on: MX1; assay: Anticancer activity against human MX1 cells assessed as cell growth inhibition measured after 72 hrs by DAPI staining based analysis
[3] = Antitumor activity against human MV-522 cells in xenograft model assessed as difference between median time to endpoint time of treated versus control group at 125 mg/kg
[4] = tested on: T-24; assay: Anticancer activity against human T24 cells assessed as cell doubling measured for 72 hrs by DAPI staining based analysis
[5] = tested on: NCI-H661; assay: Anticancer activity against human NCI-H661 cells assessed as cell growth inhibition measured after 72 hrs by DAPI staining based analysis
[6] = tested on: SNU-475; assay: Anticancer activity against human SNU-475 cells assessed as cell doubling measured for 72 hrs by DAPI staining based analysis
[7] = tested on: DU-4475; assay: Anticancer activity against human DU-4475 cells assessed as cell growth inhibition measured after 72 hrs by DAPI staining based analysis
Procedure, shortened: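 Cells seeded, DAPI-stained DNA content of fixed cells read by imaging 24 h after seeding (T0), and again after a further 72 h exposure to a range of drug concentrations (T72). T72 values were normalized to T0. Curve fits gave the concentration producing 50% growth inhibition relative to T0 and Ymax (GI50).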

[8] = tested on: SW1463; assay: Anticancer activity against human SW1463 cells assessed as cell growth inhibition measured after 72 hrs by DAPI staining based analysis
[9] = tested on: MDA-MB-435; assay: Anticancer activity against human MDA-MB-435 cells assessed as cell growth inhibition measured after 72 hrs by DAPI staining based analysis
[10] = tested on: SNU-5; assay: Anticancer activity against human SNU-5 cells assessed as cell growth inhibition measured after 72 hrs by DAPI staining based analysis
[11] = tested on: DU-4475; assay: Anticancer activity against human DU-4475 cells assessed as cell doubling measured for 72 hrs by DAPI staining based analysis
[12] = tested on: 639-V; assay: Anticancer activity against human 639-V cells assessed as cell growth inhibition measured after 72 hrs by DAPI staining based analysis
Procedure, shortened: (§1)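 Cells were seeded and, after 24 h, DNA content was read as T0. Cells were then exposed to varying drug concentrations for a further 72 h (T72). Fixed cells were DAPI-stained and DNA content measured by automated imaging. T72 values were normalized to T0. GI50 is the concentration giving 50% growth inhibition between T0 and Ymax, obtained by curve fitting.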

[13] = tested on: A 172; assay: Anticancer activity against human A-172 cells assessed as cell growth inhibition measured after 72 hrs by DAPI staining based analysis; procedure, shortened: as §1
[14] = Anticancer activity against human MT-3 cells assessed as cell doubling measured for 72 hrs by DAPI staining based analysis
[15] = tested on: RXF 393; assay: Anticancer activity against human RXF 393 cells assessed as cell doubling measured for 72 hrs by DAPI staining based analysis
[16] = tested on: SiHa; assay: Anticancer activity against human SiHa cells assessed as cell growth inhibition measured after 72 hrs by DAPI staining based analysis
[17] = tested on: SNU-16; assay: Anticancer activity against human SNU-16 cells assessed as cell growth inhibition measured after 72 hrs by DAPI staining based analysis
[18] = tested on: CHL-1; assay: Anticancer activity against human CHL-1 cells assessed as cell doubling measured for 72 hrs by DAPI staining based analysis
[19] = tested on: SW684; assay: Anticancer activity against human SW684 cells assessed as cell growth inhibition measured after 72 hrs by DAPI staining based analysis
[20] = tested on: T84; assay: Anticancer activity against human T84 cells assessed as cell doubling measured for 72 hrs by DAPI staining based analysis
[21] = Anticancer activity against human C4-1 cells assessed as cell doubling measured for 72 hrs by DAPI staining based analysis
[22] = tested on: MIA PaCa-2; assay: Anticancer activity against human MIA PaCa-2 cells assessed as cell growth inhibition measured after 72 hrs by DAPI staining based analysis
[23] = tested on: MCF7; assay: Antitumor activity against human MCF7 cells in xenograft model assessed as tumor growth delay at 125 mg/kg relative to control
[24] = tested on: SK-LMS-1; assay: Anticancer activity against human SK-LMS-1 cells assessed as cell doubling measured for 72 hrs by DAPI staining based analysis
[25] = tested on: A 172; assay: Anticancer activity against human A-172 cells assessed as cell doubling measured for 72 hrs by DAPI staining based analysis
[26] = tested on: C-33-A; assay: Anticancer activity against human C-33-A cells assessed as cell growth inhibition measured after 72 hrs by DAPI staining based analysis
Procedure, shortened: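 Cells were seeded, and DNA content at 24 h after seeding (T0) was read by imaging of fixed, DAPI-stained cells. Cells were then exposed to a range of drug concentrations for a further 72 h (T72) and DNA content was read again. T72 values were normalized to T0, and GI50 was taken from curve fits as the concentration giving 50% growth inhibition relative to T0 and Ymax.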

[27] = tested on: MDA-MB-231; assay: Antitumor activity against human MDA-MB-231 cells in xenograft model assessed as tumor growth delay at 125 mg/kg relative to control
[28] = tested on: A498; assay: Anticancer activity against human A498 cells assessed as cell growth inhibition measured after 72 hrs by DAPI staining based analysis; procedure, shortened: as §1
[29] = tested on: HT-1376; assay: Anticancer activity against human HT-1376 cells assessed as cell doubling measured for 72 hrs by DAPI staining based analysis
[30] = tested on: JEG-3; assay: Anticancer activity against human JEG-3 cells assessed as cell growth inhibition measured after 72 hrs by DAPI staining based analysis
[31] = Anticancer activity against human BC-2 cells assessed as cell growth inhibition measured after 72 hrs by DAPI staining based analysis; procedure, shortened: as §1
[32] = tested on: HOP-62; assay: Anticancer activity against human HOP-62 cells assessed as cell doubling measured for 72 hrs by DAPI staining based analysis
[33] = tested on: ACHN; assay: Anticancer activity against human ACHN cells assessed as cell growth inhibition measured after 72 hrs by DAPI staining based analysis; procedure, shortened: as §1
[34] = tested on: SW1088; assay: Anticancer activity against human SW1088 cells assessed as cell growth inhibition measured after 72 hrs by DAPI staining based analysis
[35] = tested on: YAPC; assay: Anticancer activity against human YAPC cells assessed as cell growth inhibition measured after 72 hrs by DAPI staining based analysis
[36] = tested on: Raji; assay: Anticancer activity against human Raji cells assessed as cell growth inhibition measured after 72 hrs by DAPI staining based analysis
[37] = tested on: MES-SA; assay: Anticancer activity against human MES-SA cells assessed as cell growth inhibition measured after 72 hrs by DAPI staining based analysis
[38] = tested on: BC-3; assay: Anticancer activity against human BC-3 cells assessed as cell doubling measured for 72 hrs by DAPI staining based analysis
[39] = tested on: CAL-62; assay: Anticancer activity against human CAL-62 cells assessed as cell doubling measured for 72 hrs by DAPI staining based analysis
[40] = tested on: A-431; assay: Anticancer activity against human A-431 cells assessed as cell growth inhibition measured after 72 hrs by DAPI staining based analysis; procedure, shortened: as §1
[41] = tested on: Malme-3M; assay: Anticancer activity against human Malme-3M cells assessed as cell growth inhibition measured after 72 hrs by DAPI staining based analysis

CC(C)Oc1ccc(C(=O)N[C@H](CNC(=O)CN(C)C)Cc2ccc(-c3cn4cccc([C@H](C)O)c4n3)cc2)cc1Cl [GSK-923295A]
Activity [1]: 2.23
GI50 [2]: 30 nM
Time [3]: 26.3 days
Activity [4]: 1.57
GI50 [5]: 22 nM
Activity [6]: 1.8
GI50 [7]: 147 nM
GI50 [8]: 31 nM
GI50 [9]: 30 nM
GI50 [10]: 88 nM
Activity [11]: 2.05
GI50 [12]: 27 nM
GI50 [13]: 27 nM
Activity [14]: 2.93
Activity [15]: 1.2
GI50 [16]: 29 nM
GI50 [17]: 18 nM
Activity [18]: 3.27
GI50 [19]: 5020 nM
Activity [20]: 2.77
Activity [21]: 2.93
GI50 [22]: 23 nM
Activity [23]: 58%
Activity [24]: 2.84
Activity [25]: 1.84
GI50 [26]: 47 nM
Activity [27]: 99%
GI50 [28]: 81 nM
Activity [29]: 1.74
GI50 [30]: 25 nM
GI50 [31]: 45 nM
Activity [32]: 1.82
GI50 [33]: 61 nM
GI50 [34]: 32 nM
GI50 [35]: 59 nM
GI50 [36]: 41 nM
GI50 [37]: 65 nM
Activity [38]: 2.65
Activity [39]: 3.31
GI50 [40]: 21 nM
GI50 [41]: 51 nM
